Laboratory results: the RNAGym collection of RNA variant scans (doi:10.1126/science.aae0568)
Variants at the floor of the assay were thinned out.

B1: tRNA (parent)
chain: GUUCCGUUGGCGUAAUGGUAACGCGUCUCCCUCCUAAGGAGAAGACUGCGGGUUCGAGUCCCGUACGGAACG

Variants of: B1
Experiment: yeast fitness relative to wild type (ratio to wild type); higher = fitter; tRNA-Arg(CCU), competitive growth, 37 C, YPD
Procedure, shortened: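 Gene amplicons from the start population and from each of six end populations were read by 100-nucleotide paired-end sequencing. Those end populations came from pooled Saccharomyces cerevisiae strains carrying tRNA-Arg(CCU) gene variants at the native locus, competed in YPD at 37°C for 24 hours. Fitness relative to wild type was worked out from changes in genotype frequencies. Genotypes needed ≥ 100 starting reads, and estimates < 0.5 were set to 0.5.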

A15G A21C C34U C61U and A15G A21C G39C A45G U53C cannot be ordered by yeast fitness: at most 0.5 for the first, at most 0.5 for the second.

A15G A21C U32C U64A and A15G A21C U54G A65U cannot be ordered by yeast fitness: at most 0.5 for the first, at most 0.5 for the second.

First: A15G A21G
Second: A15G A21G A42C C46A
The yeast fitness of the first is higher: 1.02 for the first, at most 0.5 for the second.

A15G A21G C27U U47C G56C A57G C66G and A15G A21G C29G A42G C55A cannot be ordered by yeast fitness: at most 0.5 for the first, at most 0.5 for the second.

First: A15G A21G C34G A45G A65C
Second: A15G A21G G52C C62A
The yeast fitness of the first is higher: 0.67 for the first, 0.616 for the second.

A15G A21U A36U C49U G52C C62A G67A and A15G A21U A37C G39C A57U C62U cannot be ordered by yeast fitness: at most 0.5 for the first, at most 0.5 for the second.

Compared with A15G A21U G63A, A15G A36C G50A is lower in yeast fitness: 0.627 for the first, at most 0.5 for the second.

First: A15G A36C U47A G48C U54G A65C
Second: A15G A36G
The yeast fitness of the first is lower: at most 0.5 for the first, 0.867 for the second.

Going from A15G A36G A70C to A15G A36G G44C, the yeast fitness falls from 0.674 to 0.659.

Compared with A15G A36U, A15G A36U C55U A65U is lower in yeast fitness: 0.679 for the first, at most 0.5 for the second.

First: A15G A37C
Second: A15G A37C G48C
The yeast fitness of the first is higher: 0.666 for the first, at most 0.5 for the second.

Compared with A15G A37C G50C, A15G A37G is higher in yeast fitness: 0.601 for the first, 0.795 for the second.

Going from A15G A37G C55A to A15G A37G G38A A45U, the yeast fitness rises from at most 0.5 to 0.507.

Compared with A15G A37U A43C, A15G A40C G50A is lower in yeast fitness: 0.518 for the first, at most 0.5 for the second.

Going from A15G A40G to A15G A40G A65G, the yeast fitness falls from 0.758 to 0.663.

Compared with A15G A42C, A15G A42C A45C G48A is lower in yeast fitness: 0.863 for the first, 0.63 for the second.

First: A15G A42C C49A
Second: A15G A42G A45C
The yeast fitness of the first is lower: 0.527 for the first, 0.557 for the second.

Compared with A15G A42G G48A, A15G A43G is higher in yeast fitness: 0.774 for the first, 0.975 for the second.

First: A15G A43U A57C
Second: A15G A43U A69C
The yeast fitness of the first is lower: 0.559 for the first, 0.8 for the second.

Going from A15G A45U G48A to A15G A57C C62A, the yeast fitness falls from 0.636 to at most 0.5.

A15G A57G C62G C66U and A15G A57U C60G G68C cannot be ordered by yeast fitness: at most 0.5 for the first, at most 0.5 for the second.

Going from A15G A65C to A15G A65G A70C, the yeast fitness falls from 0.867 to 0.714.

Compared with A15G A69C, A15G A70C is higher in yeast fitness: 0.999 for the first, 1.04 for the second.

Compared with A15G A70G, A15G C22G A36U A40G U59A is lower in yeast fitness: 0.999 for the first, at most 0.5 for the second.

Compared with A15G C22G U35C A43U, A15G C22U is higher in yeast fitness: 0.556 for the first, 0.871 for the second.

A15G C24A G52A and A15G C24A G63A cannot be ordered by yeast fitness: at most 0.5 for the first, at most 0.5 for the second.

A15G C24G A37G C49A and A15G C24G C29U cannot be ordered by yeast fitness: at most 0.5 for the first, at most 0.5 for the second.

Compared with A15G C24G C29U C34G U35C U54G G67C, A15G C24G C66G G67A is higher in yeast fitness: at most 0.5 for the first, 0.64 for the second.

Compared with A15G C24G G52A C66G G67A, A15G C24G U26A is higher in yeast fitness: at most 0.5 for the first, 0.656 for the second.

First: A15G C24G U26A G52A
Second: A15G C24G U26A G52A G67A G68C
The yeast fitness of the first is higher: 0.589 for the first, 0.561 for the second.

First: A15G C24G U32A G41A A69U
Second: A15G C24U C29U C30G U35G
The yeast fitness of the first is lower: at most 0.5 for the first, 0.737 for the second.

A15G C24U C29U C30G U35G A43U and A15G C24U C29U C30G U35G A70G cannot be ordered by yeast fitness: at most 0.5 for the first, at most 0.5 for the second.

First: A15G C24U C34U C61U
Second: A15G C27A
The yeast fitness of the first is lower: at most 0.5 for the first, 0.786 for the second.

Going from A15G C27A A36G A43G A65G to A15G C27A A43G, the yeast fitness falls from 0.571 to at most 0.5.

A15G C27A C60G and A15G C27G A36U G39C A69C cannot be ordered by yeast fitness: at most 0.5 for the first, at most 0.5 for the second.

Compared with A15G C27G A70U, A15G C27U G58C is higher in yeast fitness: 0.543 for the first, 0.717 for the second.

First: A15G C27U U28C
Second: A15G C29A A36G G39A
The yeast fitness of the first is higher: 0.731 for the first, at most 0.5 for the second.

Compared with A15G C29A A42C A70U, A15G C29A A69C is higher in yeast fitness: at most 0.5 for the first, 0.517 for the second.

A15G C29A U64C and A15G C29G A37U cannot be ordered by yeast fitness: at most 0.5 for the first, at most 0.5 for the second.

Going from A15G C29G C33G to A15G C29U A43C A69U, the yeast fitness rises from at most 0.5 to 0.536.

Compared with A15G C29U C34A A42U, A15G C29U C34G A40C is higher in yeast fitness: at most 0.5 for the first, 0.694 for the second.

Going from A15G C30A A43G A57U to A15G C30A A65C, the yeast fitness rises from 0.529 to 0.609.

Going from A15G C30A C62A to A15G C30G A43U C62A, the yeast fitness rises from at most 0.5 to 0.611.

A15G C30G C49G A65U and A15G C30G C55A cannot be ordered by yeast fitness: at most 0.5 for the first, at most 0.5 for the second.

A15G C30U C31A A36C and A15G C31A A65G cannot be ordered by yeast fitness: at most 0.5 for the first, at most 0.5 for the second.

Going from A15G C31A A70U to A15G C31A G41C G56A G58C, the yeast fitness falls from 0.639 to at most 0.5.

Compared with A15G C31G, A15G C31G U35C A37U A57U is lower in yeast fitness: 0.852 for the first, at most 0.5 for the second.

First: A15G C31G U35C A43C
Second: A15G C31G U35C A43C A57C G58A
The yeast fitness of the first is higher: 0.586 for the first, at most 0.5 for the second.

Going from A15G C31G U47G C49G to A15G C31U, the yeast fitness rises from 0.545 to 0.987.

Going from A15G C31U C60A to A15G C31U G58A, the yeast fitness rises from 0.584 to 1.03.

Compared with A15G C33G, A15G C33U A45U C62A is lower in yeast fitness: 0.732 for the first, at most 0.5 for the second.

First: A15G C34G
Second: A15G C34G A37U C49G
The yeast fitness of the first is higher: 0.636 for the first, at most 0.5 for the second.

First: A15G C34U A36G
Second: A15G C34U A40U
The yeast fitness of the first is higher: 0.563 for the first, at most 0.5 for the second.

A15G C34U A40U U54C and A15G C34U G41C C49U cannot be ordered by yeast fitness: at most 0.5 for the first, at most 0.5 for the second.

Going from A15G C46A to A15G C46U, the yeast fitness rises from 0.884 to 0.987.

Going from A15G C49G to A15G C49G C62G, the yeast fitness falls from 0.782 to at most 0.5.

First: A15G C49G C66G G67C
Second: A15G C49G G63C
The yeast fitness of the first is lower: at most 0.5 for the first, 0.594 for the second.

First: A15G C49U A69U
Second: A15G C49U C60G
The yeast fitness of the first is higher: 0.8 for the first, at most 0.5 for the second.

First: A15G C55A
Second: A15G C55G G56U G68C
The yeast fitness of the first is higher: 0.727 for the first, at most 0.5 for the second.

First: A15G C60G C62U
Second: A15G C60U
The yeast fitness of the first is lower: at most 0.5 for the first, 0.786 for the second.

Compared with A15G C60U C62U, A15G C61A C62G G68A is lower in yeast fitness: 0.64 for the first, at most 0.5 for the second.

Compared with A15G C62G C66G, A15G C62G C66U is higher in yeast fitness: at most 0.5 for the first, 0.535 for the second.

Going from A15G C62U A69C to A15G C66A, the yeast fitness falls from 0.829 to 0.657.

First: A15G C66U
Second: A15G G17A
The yeast fitness of the first is higher: 0.887 for the first, 0.881 for the second.

A15G G17A A21C and A15G G17A A40C cannot be ordered by yeast fitness: at most 0.5 for the first, at most 0.5 for the second.

First: A15G G17A C29G C31U A65G C66G
Second: A15G G17A C30A
The yeast fitness of the first is higher: 0.552 for the first, 0.529 for the second.

Going from A15G G17A C33U G39C C55A G67C to A15G G17A C49U, the yeast fitness rises from 0.66 to 0.687.

A15G G17C C33A C46A G52A G63C and A15G G17C C61A cannot be ordered by yeast fitness: at most 0.5 for the first, at most 0.5 for the second.

Compared with A15G G18A, A15G G18A C46U is lower in yeast fitness: 0.793 for the first, 0.645 for the second.

A15G G18A C49A and A15G G18A G48C C61A cannot be ordered by yeast fitness: at most 0.5 for the first, at most 0.5 for the second.

Compared with A15G G18U, A15G G23A G48A is lower in yeast fitness: 0.75 for the first, 0.675 for the second.

Compared with A15G G23C A37U A65U, A15G G23C A43G is higher in yeast fitness: at most 0.5 for the first, 0.54 for the second.

Compared with A15G G23C C30A A42C G44A G51C, A15G G23C C30A A42C G51C is higher in yeast fitness: at most 0.5 for the first, 0.537 for the second.

A15G G23C C30A A42C G51C C61A G67A and A15G G23C G38C C49U cannot be ordered by yeast fitness: at most 0.5 for the first, at most 0.5 for the second.

Compared with A15G G23C G38C G52C C66A, A15G G23C G38C G52C G58A is higher in yeast fitness: at most 0.5 for the first, 0.507 for the second.

A15G G23C G38C G52C U54C G58A and A15G G23C U28A cannot be ordered by yeast fitness: at most 0.5 for the first, at most 0.5 for the second.

Compared with A15G G25A, A15G G25A C27A G50A is lower in yeast fitness: 0.87 for the first, 0.592 for the second.

First: A15G G25A U28C U35A G38A C46G C62U
Second: A15G G25A U32G A40G C60G
The yeast fitness of the first is higher: 0.527 for the first, 0.501 for the second.

Going from A15G G25C to A15G G25C C55U, the yeast fitness falls from 0.987 to 0.562.

Going from A15G G25C G48A to A15G G38A A40C G50A U54A, the yeast fitness falls from 0.637 to at most 0.5.

First: A15G G38C C49U
Second: A15G G39C
The yeast fitness of the first is lower: 0.544 for the first, 0.736 for the second.

First: A15G G39C C46U
Second: A15G G41A A43U G50C
The yeast fitness of the first is higher: 0.689 for the first, at most 0.5 for the second.

Compared with A15G G41C A43C G67A, A15G G44A G50C C60U A70G is lower in yeast fitness: 0.535 for the first, at most 0.5 for the second.

Variant A15G G44A G58A has a yeast fitness of 0.992.
